Experimental data: ChEMBL document CHEMBL3232837, “Synthesis and evaluation of new Hsp90 inhibitors based on a 1,4,5-trisubstituted 1,2,3-triazole scaffold” (J Med Chem, 2014)
pIC50: −log10 of the molar value. The source made the active and inactive calls. The rule behind the calls is not given here.

How the values were obtained:
Mus musculus [1] = assay: (§1) In vivo inhibition of HSP90 in human GTL16 cells overexpressing c-Met xenografted in CD-1 nude mouse assessed as induction of HSP70 protein expression at 8 mg/kg, ip administered as q4d/week for 2 weeks starting 3 days after tumor injection measured at 6 hrs post last dose by Western blot analysis; type: functional, organism-based; set-up: dose 8 mg/kg
Outline: (§2)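 Nude-mouse s.c. xenografts given i.p. compound from day 3. Tumors excised 2 h (A431) or 6 h (GTL-16) after last dose and homogenized in tissue protein extraction reagent with 10 µg/ml protease inhibitor cocktail. Whole lysates analysed by Western blot with actin as loading control; two tumor samples per group shown.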

Mus musculus [2] = assay: In vivo inhibition of HSP90 in human A431 cells overexpressing EGFR xenografted in CD-1 nude mouse assessed as induction of HSP70 protein expression at 8 mg/kg, ip administered as q4d/week for 2 weeks starting 3 days after tumor injection measured at 2 hrs post last dose by Western blot analysis; type: functional, organism-based; set-up: dose 8 mg/kg; conditions: A-431; outline: as §2
Mus musculus [3] = assay: Toxicity in CD-1 nude mouse xenografted with human A431 cells overexpressing EGFR assessed as body weight loss at 8 mg/kg, ip administered as q4d/week for 2 weeks starting 3 days after tumor injection measured on day 5 post last dose relative to vehicle-treated control; type: organism-based, A-431; set-up: dose 8 mg/kg, route intraperitoneal; conditions: in vivo
Outline: (§3)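 Female athymic nude mice carrying s.c. xenografts, dosed i.p. (mg/10 mL/kg per administration) starting 3 days after tumor injection. BWL% = 100 − (mean BW day x/mean BW day 1 × 100), day 1 being the first treatment day. Maximum BWL% recorded. Lethal toxicity counted as deaths before the first control death.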

[4] = target: Heat shock protein HSP 90-beta (Homo sapiens) (UniProt P08238); assay: Inhibition of HSP90 in human A431 cells overexpressing EGFR assessed as induction of HSP70 protein expression after 24 hrs by Western blot analysis; type: cell-based; conditions: A-431
Outline: (§4)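 A431 cells treated 24 h after seeding for 24 h over a concentration range; 17-DMAG 0.2 µM as reference. Cells lysed in RIPA buffer with protease and phosphatase inhibitors, protein measured by Bradford. Equal protein run on SDS-PAGE and blotted to nitrocellulose, then probed for EGFR, Cdk4, Akt, Hsp70 and actin. ECL detection; densitometry normalized to β-actin. Run at least twice.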

NCI-H460 = assay: Cytotoxicity against human NCI-H460 cells assessed as growth inhibition after 72 hrs by SRB assay; type: functional, cell-based; conditions: NCI-H460, 72 h
Outline: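 NCI-H460 cells grown in RPMI-1640 with 10% heat-inactivated FBS, seeded at about 10% confluence and allowed 24 h recovery. Exposed to graded drug concentrations or solvent for 72 h. Surviving fraction measured by sulforhodamine B. IC50 is the concentration giving a 50% drop in cell number vs vehicle, from dose-response curve fitting; mean of n=4 with SD.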

[5] = target: Heat shock protein HSP 90-beta (Homo sapiens) (UniProt P08238); assay: Inhibition of HSP90 in human A431 cells overexpressing EGFR assessed as downregulation of AKT protein expression after 24 hrs by Western blot analysis; type: cell-based; conditions: A-431; outline: as §4
Mus musculus [6] = assay: Toxicity in CD-1 nude mouse xenografted with human GTL16 cells overexpressing c-Met assessed as body weight loss at 5 mg/kg, ip administered as q4d/week for 2 weeks starting 3 days after tumor injection measured on day 5 post last dose relative to vehicle-treated control; type: organism-based; set-up: dose 5 mg/kg, route intraperitoneal; conditions: in vivo; outline: as §3
A-431 = assay: Antitumor activity against human A431 cells overexpressing EGFR xenografted in CD-1 nude mouse assessed as tumor growth inhibition at 8 mg/kg, ip administered as q4d/week for 2 weeks starting 3 days after tumor injection measured on day 5 post last dose relative to vehicle-treated control; type: functional; conditions: A-431, ip, route intraperitoneal, read-out: TGI
Outline: (§5)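 Female athymic nude mice, 5-6 weeks old, inoculated s.c. in right flank with 5 × 10^6 exponentially growing tumor cells. Intraperitoneal dosing in 10 mL/kg, starting 3 days post-implant. Tumor volume = d²·D/2 from calipered shortest and longest diameters, measured biweekly. TVI% = 100 − (mean TV treated/mean TV control × 100), scored 5 days after last dose. Mann-Whitney test vs vehicle group; 8 mice per group.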

[7] = target: Heat shock protein HSP 90-beta (Homo sapiens) (UniProt P08238); assay: Inhibition of HSP90 in human A431 cells overexpressing EGFR assessed as downregulation of CDK4 protein expression after 24 hrs by Western blot analysis; type: cell-based; conditions: A-431; outline: as §4
Mus musculus [8] = assay: In vivo inhibition of HSP90 in human A431 cells overexpressing EGFR xenografted in CD-1 nude mouse assessed as downregulation of CDK4 protein expression at 8 mg/kg, ip administered as q4d/week for 2 weeks starting 3 days after tumor injection measured at 2 hrs post last dose by Western blot analysis; type: functional, organism-based; set-up: dose 8 mg/kg; conditions: A-431; outline: as §2
[9] = Antitumor activity against human GTL16 cells overexpressing c-Met xenografted in CD-1 nude mouse assessed as tumor growth inhibition at 5 mg/kg, ip administered as q4d/week for 2 weeks starting 3 days after tumor injection measured on day 5 post last dose relative to vehicle-treated control; type: functional; conditions: GTL 16, ip, route intraperitoneal, read-out: TGI; outline: as §5
Mus musculus [10] = assay: Toxicity in CD-1 nude mouse xenografted with human A431 cells overexpressing EGFR assessed as mortality at 8 mg/kg, ip administered as q4d/week for 2 weeks starting 3 days after tumor injection measured on day 5 post last dose relative to vehicle-treated control; type: organism-based, A-431; set-up: dose 8 mg/kg, route intraperitoneal; conditions: in vivo
Outline: (§6)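 S.c. right-flank xenografts, 5 × 10^6 cells, in female athymic nude mice 5-6 weeks old. Intraperitoneal dosing in 10 mL/kg from day 3 post-implant. Lethal toxicity counted as deaths in treated mice occurring before the first control mouse died, reported as dead/treated (8 per group). Body weight loss was also tracked from the first treatment day.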

Mus musculus [11] = assay: Toxicity in CD-1 nude mouse xenografted with human GTL16 cells overexpressing c-Met assessed as mortality at 5 mg/kg, ip administered as q4d/week for 2 weeks starting 3 days after tumor injection measured on day 5 post last dose relative to vehicle-treated control; type: organism-based; set-up: dose 5 mg/kg, route intraperitoneal; conditions: in vivo; outline: as §6
Mus musculus [12] = assay: as §1, with “downregulation” for “induction”, “CDK4” for “HSP70”; type: functional, organism-based; set-up: dose 8 mg/kg; outline: as §2
[13] = target: Heat shock protein HSP 90-beta (Homo sapiens) (UniProt P08238); assay: Inhibition of HSP90 in human A431 cells overexpressing EGFR assessed as downregulation of EGFR protein expression after 24 hrs by Western blot analysis; type: cell-based; conditions: A-431; outline: as §4
Mus musculus [14] = assay: as §1, with “downregulation” for “induction”, “c-Met” for “HSP70”; type: functional, organism-based; set-up: dose 8 mg/kg; outline: as §2
Mus musculus [15] = assay: as §1, with “downregulation” for “induction”, “AKT” for “HSP70”; type: functional, organism-based; set-up: dose 8 mg/kg; outline: as §2
Mus musculus [16] = assay: In vivo inhibition of HSP90 in human A431 cells overexpressing EGFR xenografted in CD-1 nude mouse assessed as downregulation of EGFR protein expression at 8 mg/kg, ip administered as q4d/week for 2 weeks starting 3 days after tumor injection measured at 2 hrs post last dose by Western blot analysis; type: functional, organism-based; set-up: dose 8 mg/kg; conditions: A-431; outline: as §2
Mus musculus [17] = assay: In vivo inhibition of HSP90 in human A431 cells overexpressing EGFR xenografted in CD-1 nude mouse assessed as downregulation of AKT protein expression at 8 mg/kg, ip administered as q4d/week for 2 weeks starting 3 days after tumor injection measured at 2 hrs post last dose by Western blot analysis; type: functional, organism-based; set-up: dose 8 mg/kg; conditions: A-431; outline: as §2
[18] = target: Heat shock protein HSP 90-alpha (Homo sapiens, UniProt P07900); assay: Displacement of GM-FITC from full-length recombinant human Hsp90-alpha after 4 hrs by fluorescence polarization assay

Sequence of Heat shock protein HSP 90-beta (Homo sapiens) (P08238 whole entry): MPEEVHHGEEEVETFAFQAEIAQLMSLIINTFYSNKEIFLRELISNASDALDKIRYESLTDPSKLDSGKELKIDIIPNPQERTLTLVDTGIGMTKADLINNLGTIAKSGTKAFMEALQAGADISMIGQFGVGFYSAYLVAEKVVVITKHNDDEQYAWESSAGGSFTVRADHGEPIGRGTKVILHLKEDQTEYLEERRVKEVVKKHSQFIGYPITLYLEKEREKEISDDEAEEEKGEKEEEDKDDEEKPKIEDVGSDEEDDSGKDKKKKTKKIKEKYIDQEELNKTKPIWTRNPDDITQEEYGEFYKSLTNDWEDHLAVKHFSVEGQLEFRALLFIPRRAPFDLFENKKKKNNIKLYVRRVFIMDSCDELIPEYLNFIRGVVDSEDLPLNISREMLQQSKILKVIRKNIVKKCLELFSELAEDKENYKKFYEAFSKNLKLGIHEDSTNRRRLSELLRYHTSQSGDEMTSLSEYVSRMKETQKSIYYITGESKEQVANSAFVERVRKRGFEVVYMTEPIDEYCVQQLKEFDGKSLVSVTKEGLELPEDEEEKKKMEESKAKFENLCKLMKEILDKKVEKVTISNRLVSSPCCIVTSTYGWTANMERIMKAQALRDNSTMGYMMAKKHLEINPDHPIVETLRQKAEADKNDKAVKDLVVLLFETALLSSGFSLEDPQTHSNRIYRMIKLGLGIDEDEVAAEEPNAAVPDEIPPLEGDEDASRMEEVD

CCNC(=O)c1nnn(-c2cc(C(C)C)c(O)cc2O)c1-c1ccc(CN2CCCC(O)C2)cc1 (stereo not given)
inhibition (Mus musculus [1]): Active
inhibition (Mus musculus [2]): Active
Imax (Mus musculus [3]): 7%
inhibition [4]: Dose-dependent effect
pIC50 (NCI-H460): 7.21
inhibition [5]: Dose-dependent effect
Imax (Mus musculus [6]): 17%
inhibition in vivo at 8 mg/kg (A-431): 45%
inhibition [7]: Dose-dependent effect
inhibition (Mus musculus [8]): Active
inhibition in vivo at 5 mg/kg [9]: 42%
Activity (Mus musculus [10]): Non-toxic
Activity (Mus musculus [11]): Non-toxic
inhibition (Mus musculus [12]): Active
inhibition [13]: Dose-dependent effect
inhibition (Mus musculus [14]): Active
inhibition (Mus musculus [15]): Active
inhibition (Mus musculus [16]): Active
inhibition (Mus musculus [17]): Active
pIC50 [18]: 7.64
